Experimental data from ChEMBL document CHEMBL4477184, “Pelianthinarubins A and B, Red Pyrroloquinoline Alkaloids from the Fruiting Bodies of the Mushroom Mycena pelianthina” (J Nat Prod, 2016).
Calls of active or inactive are those of the source.

What was measured:
Format in all cases: functional, organism-based
Lepidium sativum = assay: Herbicidal activity against Lepidium sativum
Brevibacillus brevis = assay: Antibacterial activity against Bacillus brevis after 24 hrs by plate diffusion assay
Method in brief: (§1)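 Paper discs (6 mm diameter, 0.5 mm thick) were loaded with 0.1 or 0.5 mg of sample dissolved in distilled water and dried under sterile conditions. The discs were then placed on agar plates inoculated with the test bacterium and incubated at 37 °C for 24 h.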

Cladosporium cucumerinum = assay: Antifungal activity against Cladosporium cucumerinum after 48 hrs by plate diffusion assay
Method in brief: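 Disc diffusion assay. Paper discs (6 mm) were loaded with 0.1 or 0.5 mg of sample from distilled water and dried under sterile conditions. The discs were laid on agar plates inoculated with Cladosporium cucumerinum, and the plates were incubated at 18 °C for 48 h.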

Bacillus subtilis = assay: Antibacterial activity against Bacillus subtilis after 24 hrs by plate diffusion assay; method in brief: as §1
Escherichia coli = assay: Antibacterial activity against Escherichia coli after 24 hrs by plate diffusion assay; method in brief: as §1
Folsomia candida = assay: Insecticidal activity against Folsomia candida

Measured: Activity

C[N+](C)(C)[C@@H](Cc1cn([C@@H]2CCN3C4=C2C(=O)C(=O)c2[nH]cc(c24)C[C@H]3C(=O)O)cn1)C(=O)O
inactive: all assays above

C[N+](C)(C)[C@H](C(=O)O)[C@H](O)c1cn([C@@H]2CCN3C4=C2C(=O)C(=O)c2[nH]cc(c24)C[C@H]3C(=O)O)cn1
inactive: all assays above
